What was measured:
[1] = molecular target: T1, Adrenergic receptor alpha-1 (Rattus norvegicus, UniProt P15823+P23944+P43140); experiment: In vitro binding affinity against Alpha-1A adrenergic receptor in isolated prostate tissue of rat; assay type: tissue-based, Prostate gland
T1 sequence (P15823 whole entry): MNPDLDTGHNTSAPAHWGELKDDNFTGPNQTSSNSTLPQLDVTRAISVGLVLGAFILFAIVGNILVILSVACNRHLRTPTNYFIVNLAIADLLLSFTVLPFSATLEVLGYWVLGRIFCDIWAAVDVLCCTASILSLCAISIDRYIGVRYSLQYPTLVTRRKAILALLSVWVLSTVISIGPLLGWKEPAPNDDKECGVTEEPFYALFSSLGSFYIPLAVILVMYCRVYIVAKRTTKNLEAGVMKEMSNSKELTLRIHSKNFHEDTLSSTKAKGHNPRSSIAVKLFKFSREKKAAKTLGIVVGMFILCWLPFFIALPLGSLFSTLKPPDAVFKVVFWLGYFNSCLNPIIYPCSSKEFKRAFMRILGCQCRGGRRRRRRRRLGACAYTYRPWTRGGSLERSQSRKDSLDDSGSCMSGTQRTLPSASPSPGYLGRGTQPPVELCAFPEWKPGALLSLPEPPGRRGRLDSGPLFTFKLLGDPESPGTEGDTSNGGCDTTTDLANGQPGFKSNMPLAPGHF
T1 sequence (P23944 whole entry): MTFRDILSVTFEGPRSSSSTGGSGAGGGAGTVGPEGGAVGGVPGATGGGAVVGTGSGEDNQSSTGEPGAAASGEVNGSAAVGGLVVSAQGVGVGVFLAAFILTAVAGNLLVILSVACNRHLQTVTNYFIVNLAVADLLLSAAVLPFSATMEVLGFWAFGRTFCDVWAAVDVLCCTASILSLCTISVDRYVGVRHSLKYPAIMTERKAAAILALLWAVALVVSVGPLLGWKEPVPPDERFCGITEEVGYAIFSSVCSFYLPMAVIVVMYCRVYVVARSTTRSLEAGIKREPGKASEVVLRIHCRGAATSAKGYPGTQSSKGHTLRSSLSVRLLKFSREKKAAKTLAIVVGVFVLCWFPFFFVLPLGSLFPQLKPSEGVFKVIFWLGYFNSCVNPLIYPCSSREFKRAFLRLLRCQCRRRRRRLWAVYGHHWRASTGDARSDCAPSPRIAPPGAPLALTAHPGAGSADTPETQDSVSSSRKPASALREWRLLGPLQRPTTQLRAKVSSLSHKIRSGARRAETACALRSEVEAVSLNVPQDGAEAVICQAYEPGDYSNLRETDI
T1 sequence (P43140 whole entry): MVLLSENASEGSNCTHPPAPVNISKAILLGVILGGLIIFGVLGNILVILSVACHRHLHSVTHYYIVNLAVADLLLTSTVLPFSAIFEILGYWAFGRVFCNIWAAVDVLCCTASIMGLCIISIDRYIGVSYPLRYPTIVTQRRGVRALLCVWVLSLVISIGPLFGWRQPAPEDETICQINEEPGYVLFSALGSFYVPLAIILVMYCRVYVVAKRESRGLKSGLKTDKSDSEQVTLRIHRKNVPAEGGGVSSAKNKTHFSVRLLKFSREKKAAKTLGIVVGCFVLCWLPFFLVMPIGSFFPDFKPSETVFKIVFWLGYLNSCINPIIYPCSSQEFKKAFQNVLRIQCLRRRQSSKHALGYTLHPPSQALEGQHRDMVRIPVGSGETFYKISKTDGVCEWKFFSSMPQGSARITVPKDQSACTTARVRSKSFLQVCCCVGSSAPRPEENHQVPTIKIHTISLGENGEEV

Rattus norvegicus [2] = species: Rattus norvegicus; experiment: Antagonistic activity against norepinephrine induced contractions in rat vas deferens.; assay type: functional
Rattus norvegicus [3] = species: Rattus norvegicus; experiment: (§1) Duration of action in rat; assay type: ADME, organism-based; conditions: in vivo
Outline: (§2)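 Anesthetized (urethane) male Sprague-Dawley rats (300–400 g), kept at 37 °C rectal temperature. Anterior prostate attached to a force transducer at 2 g resting tension. Pretreatment: atropine and propranolol (1 mg/kg each). Contractions were evoked by agonist (phenylephrine 10 μg/kg or (R)-A-61603 30 ng/kg), given 5 min after antagonist and then every 30 min for up to 4 h.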

[4] = molecular target: Adrenergic receptor alpha-1 (Rattus norvegicus) (UniProt P15823+P23944+P43140); experiment: Antagonistic activity against Alpha-1 adrenergic receptor in rat prostate tissue using A61603 as agonist; assay type: functional, tissue-based; conditions: Prostate gland
Canis familiaris [5] = species: Canis familiaris; experiment: Potency to inhibit phenylephrine stimulated intraurethral pressure in dog.; assay type: functional, Canis lupus familiaris, Urethra
Outline: (§3)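 Male mongrel dogs (9–14 kg), pentobarbital-anesthetized (35 mg/kg iv plus 4–5 mg/kg/h infusion), ventilated, with femoral catheters. Control iv bolus phenylephrine dose–response curves for intraurethral and diastolic pressure, repeated after successive iv antagonist doses (30, 100, 300). Kb by Arunlakshana–Schild analysis.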

Rattus norvegicus [6] = species: Rattus norvegicus; experiment: Dose required to produce 50% inhibition of phenylephrine induced contractile response in situ rat prostate.; assay type: functional, Prostate gland
Outline: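 Male Sprague-Dawley rats (300–400 g), urethane-anesthetized, held at 37 °C rectal, pretreated with atropine and propranolol (1 mg/kg each). Anterior prostate on a force transducer at 2 g resting tension; phenylephrine challenge 10 μg/kg. For AD50, rising noncumulative antagonist doses were given every 20 min, with agonist 5 min after each. For duration, agonist was given 5 min after antagonist, then every 30 min for up to 4 h.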

Rattus norvegicus [7] = species: Rattus norvegicus; experiment: Antagonism against phenylephrine induced contractions in isolated prostate tissue of rat; assay type: functional, Prostate gland
Outline: (§4)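 Isolated prostate strips (rat or dog) contracted with phenylephrine as agonist. Antagonist potency is expressed as Kb, derived from the shift in the agonist response by a previously published method.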

Homo sapiens = species: Homo sapiens; experiment: Antagonism against phenylephrine induced contractions in isolated prostate tissue of human; assay type: functional; conditions: Prostate gland
Canis familiaris [8] = species: Canis familiaris; experiment: Potency to inhibit phenylephrine stimulated diastolic blood pressure in dog.; assay type: functional, Canis lupus familiaris, Artery; outline: as §3
Canis familiaris [9] = species: Canis familiaris; experiment: Antagonism against phenylephrine induced contractions in isolated prostate tissue of dog; assay type: functional, Canis lupus familiaris, Prostate gland; outline: as §4
Rattus norvegicus [10] = species: Rattus norvegicus; experiment: Dose required to produce 50% inhibition of phenylephrine induced diastolic blood pressure in rat.; assay type: functional, Artery
Rattus norvegicus [11] = species: Rattus norvegicus; experiment: Antagonistic activity against norepinephrine induced contractions in rat aorta.; assay type: functional
Canis familiaris [12] = species: Canis familiaris; experiment: Potency to inhibi phenylephrine stimulated diastolic blood pressure in dog.; assay type: functional, Canis lupus familiaris, Artery; outline: as §3
Rattus norvegicus [13] = species: Rattus norvegicus; experiment: as §1; assay type: functional; outline: as §2

CCC1=C(C(N)=O)C(c2ccc(F)c(F)c2)N(C(=O)NCCCN2CCC(C(=O)OC)(c3ccccc3)CC2)C(=O)N1 (stereo not drawn)
Ki [1]: 0.27 nM | Kb (Rattus norvegicus [2]): 2.5 nM | Duration of action (Rattus norvegicus [3]): > 4 h | Kb [4]: 0.3 nM | Kb (Canis familiaris [5]): 4.2 µg/kg | AD50 (Rattus norvegicus [6]): 0.02 mg/kg | Kb (Rattus norvegicus [7]): 1 nM | Kb (Homo sapiens): 0.39 nM | Kb (Canis familiaris [8]): 187 µg/kg | Kb (Canis familiaris [9]): 3.7 nM | AD50 (Rattus norvegicus [10]): >3 mg/kg | Kb (Rattus norvegicus [11]): > 1000 nM

COc1cc2nc(N3CCN(C(=O)C4CCCO4)CC3)nc(N)c2cc1OC (stereo not drawn) [TERAZOSIN]
Kb (Canis familiaris [12]): 15.7 µg/kg | Duration of action (Rattus norvegicus [13]): >4 h | Kb (Canis familiaris [5]): 16.4 µg/kg | AD50 (Rattus norvegicus [6]): 0.052 mg/kg | AD50 (Rattus norvegicus [10]): 0.065 mg/kg | Kb (Rattus norvegicus [11]): 19 nM

Source: ChEMBL document CHEMBL1132476, “Design and synthesis of novel alpha(1)(a) adrenoceptor-selective antagonists. 1. Structure-activity relationship in dihydropyrimidinones” (J Med Chem, 1999)
